{"data": "Measurements pooled from the literature", "target": "Aurora kinase B (AURKB, Homo sapiens, UniProt Q96GD4)", "note": "Protocols differ between the studies behind these lines."}
{"SMILES": "C#Cc1cccc(Nc2ncnc3cc(OCCOC)c(OCCOC)cc23)c1", "test": "enzyme activity, inhibitor", "setting": "0.5 µM", "measurement": "activity vs control", "result": "74.7%"}
{"SMILES": "C[C@H](c1cccc(C#N)c1)n1cc(Cl)cc(C(N)=O)c1=N", "test": "cell-free assay, competition with immobilised ligand", "setting": "1 µM", "measurement": "remaining binding", "result": "100%"}
{"SMILES": "c1cc(CN2CCOCC2)cc(Nc2ncc(C3CC3)c(NCCc3c[nH]cn3)n2)c1", "test": "enzyme activity, inhibitor, radiometric", "setting": "1 µM", "measurement": "remaining activity", "result": "2%"}
{"SMILES": "COc1cccc(CNC(=O)c2nc3scc(COCc4ccc(C(=O)O)cc4)c3c(=O)[nH]2)c1", "test": "cell-free assay, competition with immobilised ligand", "setting": "1 µM", "measurement": "remaining binding", "result": "71.3%"}
{"SMILES": "CNc1cccc2cc(C(=O)Nc3ccc(C(=O)O)cc3)c(=O)[nH]c12", "test": "enzyme activity, inhibitor", "setting": "10 µM", "measurement": "inhibition", "result": "-8.1%"}
{"SMILES": "O=C1c2ccccc2-c2n[nH]c3cccc1c23", "test": "enzyme activity, inhibitor", "setting": "0.5 µM", "measurement": "activity vs control", "result": "14.9%"}
{"SMILES": "CS(=O)(=O)Nc1cccc(-c2csc(NC(=O)CSc3nc4nccnc4c(=O)n3CCc3ccccc3)n2)c1", "test": "enzyme activity, inhibitor", "setting": "10 µM", "measurement": "inhibition", "result": "-11%"}
{"SMILES": "COc1cc(/C=C/C(=O)CC(=O)/C=C/c2ccc(O)c(OC)c2)ccc1O", "test": "enzyme activity, inhibitor", "setting": "1 µM", "measurement": "activity vs control", "result": "79%"}
{"SMILES": "O=C(NCCCNc1nc(Nc2cccc(NC(=O)N3CCCC3)c2)ncc1C1CC1)C1CCC1", "test": "enzyme activity, inhibitor, radiometric", "setting": "1 µM", "measurement": "remaining activity", "result": "11%"}
{"SMILES": "Cc1cc(Nc2cc3ncccc3c(N[C@@H]3C[C@H]4CC[C@@H](C3)N4CCC#N)n2)n[nH]1", "test": "enzyme activity, inhibitor", "setting": "1 µM", "measurement": "inhibition", "result": "80%"}
{"SMILES": "Cc1nn(CC(F)(F)F)cc1Nc1ncc(C2CC2)c(NCCCNC(=O)C2CCC2)n1", "test": "enzyme activity, inhibitor, radiometric", "setting": "1 µM", "measurement": "remaining activity", "result": "102%"}
{"SMILES": "CN1CC(Oc2cnc(C#N)cc2-c2ccn3nc(NC(=O)C4CC4)cc3c2)C1", "test": "enzyme activity, inhibitor", "setting": "1 µM", "measurement": "inhibition", "result": "1%"}
{"SMILES": "c1ccc(N2CCN(Cc3nc4ccccc4[nH]3)CC2)nc1", "test": "cell-free assay, competition with immobilised ligand", "setting": "1 µM", "measurement": "remaining binding", "result": "18%"}
{"SMILES": "NS(=O)(=O)c1ccc(CNc2ccnc(Nc3cccc(CN4CCOCC4)c3)n2)cc1", "test": "enzyme activity, inhibitor, radiometric", "setting": "1 µM", "measurement": "remaining activity", "result": "48%"}
{"SMILES": "CN(C(=O)c1ccccc1)c1cc(N(C)c2ccc3c(c2)CCc2ccc(C(=O)NCCN4CCOCC4)cc2C3=O)ccc1F", "test": "cell-free assay, competition with immobilised ligand", "setting": "1 µM", "measurement": "remaining binding", "result": "100%"}
{"SMILES": "COc1cc2c(Nc3ccc(Br)cc3F)ncnc2cc1OCC1CCN(C)CC1", "test": "cell-free assay", "setting": "0.5 µM", "measurement": "remaining signal", "result": "95.5%"}
{"SMILES": "CCc1ccccc1C(=O)Nc1n[nH]c2c(C)c(F)c(C3C(C#N)=C(C)N(C)C(C)=C3C#N)cc12", "test": "cell-free assay, competition with immobilised ligand", "setting": "1 µM", "measurement": "remaining binding", "result": "88%"}
{"SMILES": "CN(C)C1CCN(CC#Cc2nn(C3CCCC3)c3nc(NCc4ccccc4)ncc23)C1 (centres unmarked)", "test": "enzyme activity, inhibitor, FRET", "setting": "0.1 µM", "measurement": "inhibition", "result": "8%"}
{"SMILES": "CC(=O)c1c(NS(C)(=O)=O)c2cc(-c3ccc(Cl)cc3)c(-c3ccc(Cl)cc3Cl)nc2n(C)c1=O", "test": "cell-free assay, competition with immobilised ligand", "setting": "1 µM", "measurement": "remaining binding", "result": "100%"}
{"SMILES": "COc1cc2nccc(Oc3ccc(NC(=O)c4c5n(n(-c6ccc(F)cc6)c4=O)CCCC5)cc3)c2cc1OC", "test": "enzyme activity, inhibitor", "setting": "0.1 µM", "measurement": "inhibition", "result": "60%"}
